UBC13 polyUb – blocks human UBC13 polyubiquitin chain formation | inhibition, % at 20 µM | TR-FRET | P61088 | 330,000 tested, 0.47% active; in the data active = inhibition above about 45%, passing the limit was not always enough
SENP7 block – SENP7 protease inhibition. Q9BQF6. recombinant SENP7, Z-RLRGG-aminoluciferin luminescence, 40 min. inhibition, % at 5 µM. 330,000 tested, 1.5% active. AID 434973;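 active = inhibition above about 50% at the single test dose, limit read from the data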;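 note: plate controls were DMSO with enzyme for no effect and no enzyme buffer wells for full effect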
Target sequence (Q9BQF6 706-1050 limits assumed): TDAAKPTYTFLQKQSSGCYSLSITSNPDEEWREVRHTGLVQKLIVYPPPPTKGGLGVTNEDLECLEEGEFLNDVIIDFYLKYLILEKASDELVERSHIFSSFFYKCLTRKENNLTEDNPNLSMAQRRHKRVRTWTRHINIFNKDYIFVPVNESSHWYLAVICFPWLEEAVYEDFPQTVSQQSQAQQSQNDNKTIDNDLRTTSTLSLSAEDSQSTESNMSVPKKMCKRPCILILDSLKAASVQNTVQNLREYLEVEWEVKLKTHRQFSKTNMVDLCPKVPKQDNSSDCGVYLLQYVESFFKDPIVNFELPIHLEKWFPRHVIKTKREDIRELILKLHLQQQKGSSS
SENP8 block-1 – blocks human SENP8 cleavage of Nedd8 substrate | Q96LD8 | recombinant SENP8, Nedd8 substrate fluorescence | inhibition, % at 20 µM | 360,000 tested, 0.64% active | AID 602440; in the data active = inhibition mostly above about 40%, no sharp cut-off; inactive = mostly below about 27%
Target sequence (Q96LD8 whole entry, looked up): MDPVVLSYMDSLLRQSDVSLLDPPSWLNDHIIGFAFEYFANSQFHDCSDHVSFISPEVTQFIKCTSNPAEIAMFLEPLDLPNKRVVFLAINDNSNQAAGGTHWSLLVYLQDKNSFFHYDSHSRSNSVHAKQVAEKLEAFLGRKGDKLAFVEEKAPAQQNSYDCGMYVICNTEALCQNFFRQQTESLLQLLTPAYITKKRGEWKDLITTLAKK
SENP6 inh – blocks the human protease SENP6. Recombinant SENP6 catalytic domain, aminoluciferin luminescence. inhibition, % at 10 µM. 330,000 tested, 1.8% active;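 active = inhibition above about 50% at the single tested dose, limit read from the data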;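 note: plate controls were DMSO wells with enzyme for no effect and DMSO wells lacking enzyme for full effect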
SENP8 block-2 – blocks the human protease SENP8 | 330,000 tested, 1.2% active | Q96LD8 | inhibition, % at 10 µM | AID 2540 | purified SENP8, Z-RLRGG-aminoluciferin cleavage, luminescence; in the data active = inhibition above about 50%
Apaf1 inhib – inhibitors of human Apaf-1 apoptosome | inhibition, % at 20 µM | 330,000 tested, 0.71% active | reconstituted apoptosome caspase-3 activity, DEVD-Rh110 fluorescence | O14727; active = inhibition of at least 40% at 20 µM;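 note: plate controls were DMSO wells for no effect and DEVD-CHO caspase inhibitor wells for full effect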
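Material: reconstituted apoptosome with Apaf-1, cytochrome c, caspase-9, procaspase-3, dATP; medium: pH 7.5 Hepes buffer with CHAPS, BSA, DTT; also added: cytochrome c and DEVD-Rh110 substrate; timing: 30 min plus 50 min, RT; signal: Rh110 fluorescence intensity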
SENP8 conf-1 – human SENP8 inhibition, confirmed; 6,200 tested, 40% active; inhibition, % at 12.5 µM; shares compounds with SENP7 block; Recombinant SENP8, Z-RLRGG-aminoluciferin luminescence, 60 min;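 active = mean inhibition across replicates above about 50%, limit read from the data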
SENP6 conf – confirmation of human SENP6 protease inhibitors. shares compounds with SENP7 block. recombinant SENP6, Z-RLRGG-aminoluciferin luminescence. inhibition, % at 12.5 µM. 6,200 tested, 58% active. AID 488915
SENP7 conf – confirmation of human SENP7 protease inhibitors. AID 488917. 6,200 tested, 69% active. inhibition, % at 12.5 µM. recombinant SENP7, Z-RLRGG-aminoluciferin luminescence, 40 min. shares compounds with SENP7 block
Casp3 SENP sel – selectivity test for SENP inhibitors: human caspase-3 inhibition. shares compounds with SENP7 block. purified caspase-3, Z-DEVD-aminoluciferin luminescence, 60 min. inhibition, % at 12.5 µM. 6,200 tested, 60% active. AID 488918;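 active = mean inhibition above about 50%, limit read from the data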;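 note: plate controls were enzyme with DMSO for no effect and wells without caspase-3 for full effect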
Target sequence (P42574 28-227 limits assumed): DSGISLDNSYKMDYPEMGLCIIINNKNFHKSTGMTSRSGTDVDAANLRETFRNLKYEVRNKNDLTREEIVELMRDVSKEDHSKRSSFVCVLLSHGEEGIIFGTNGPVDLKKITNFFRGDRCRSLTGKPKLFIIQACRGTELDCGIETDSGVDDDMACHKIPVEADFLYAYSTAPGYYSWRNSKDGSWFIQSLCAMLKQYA
Luc interf – luminescence interference (SENP counter-screen). AID 488919. inhibition, % at 12.5 µM. shares compounds with SENP7 block. Pre-incubated SENP8/Z-RLRGG-aminoluciferin, luciferase luminescence interference. 6,200 tested, 39% active;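 active = mean inhibition above about 50% when retested at one dose, limit read from the data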;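 note: plate controls were DMSO wells with completed reaction for no effect and substrate without enzyme for full effect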
Apaf-1 inh conf – Apaf-1 inhibition, single-dose confirmed. shares compounds with Apaf1 inhib. reconstituted apoptosome, caspase-3 DEVD-Rh110 fluorescence. inhibition, % at 20 µM. 1,800 tested, 25% active. AID 504614;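 active = mean inhibition of at least 40% at 20 µM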;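 note: plate controls were DMSO wells for no effect and DEVD-CHO caspase inhibitor control wells for full effect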
Rh110 quench – counter-screen for Apaf-1 inhibitors: fluorescence interference; shares compounds with Apaf1 inhib; Rh110 fluorescence interference, quenched caspase reaction; activation (fluorescence interference), % at 20 µM; 1,800 tested, under 10 active;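 active = signal rise of 40% or more at 20 µM, treated as a fluorescence artifact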
Fluor interf inh – Apaf-1 inhibitor counter-screen fluorescence artifact; 460 tested, under 10 active; fluorescence interference counterscreen, Apaf-1 assay format; IC50, µM; AID 588538; shares compounds with Apaf1 inhib; call rule not given here
SENP8 conf-2 – SENP8 (human) inhibition, single concentration confirmation. shares compounds with SENP8 block-1. purified SENP8, Nedd8-AMC/pro-Nedd8 cleavage fluorescence, 30 min. inhibition, % at 25 µM. 1,400 tested, 15% active. AID 624319; in the data active = inhibition mostly above about 39%, no sharp cut-off; inactive = mostly below about 34%
An asterisk follows results filed as active; i = inactive; nt = not tested or not shown. This is a sample that favours compounds with a hit; in the whole collection about 3% have one here.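 Rule for the calls, unless noted: active = mean inhibition above about 50% in the one-dose retest (limit read from the data); inactive = the rest.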

SMILES | UBC13 polyUb | SENP7 block | SENP8 block-1 | SENP6 inh | SENP8 block-2 | Apaf1 inhib | SENP8 conf-1 | SENP6 conf | SENP7 conf | Casp3 SENP sel | Luc interf | Apaf-1 inh conf | Rh110 quench | SENP8 conf-2 | others
COc1ccccc1NC(=O)C(=O)NCCC1CCCCN1S(=O)(=O)c1cccs1 (centres undefined) | 1.0 | 2.8 | 21.5 | -12.9 | -5.7 | 17.9 | nt | nt | nt | nt | nt | nt | nt | nt
C=CCn1c(N)c(C(=O)NCC2CCCO2)c2nc3ccccc3nc21 (centres undefined) | -14.9 | 22.7 | -273.7 | 91.4* | 90.0* | 77.7* | 9.5 | 21.2 | 15.3 | 4.9 | 5.4 | 11.0 | -187.4 | nt
CCOC(=O)C1(CCCc2ccccc2)CCN(C(=O)CCCn2cncn2)CC1 | -4.3 | -6.1 | 3.7 | 2.1 | -6.9 | 0.8 | nt | nt | nt | nt | nt | nt | nt | nt
O=C(NNc1ccc([N+](=O)[O-])cc1)Nc1ccccc1 | -4.6 | 1.4 | 37.1 | -11.9 | 1.9 | -2.8 | nt | nt | nt | nt | nt | nt | nt | nt
COc1ccc(-n2c(N)c(C(=O)NCC3CCCO3)c3nc4ccccc4nc32)c(OC)c1 (centres undefined) | -27.9 | 38.5 | -290.2 | 68.2* | 43.6 | 65.8* | -8.6 | 5.2 | 6.8 | 0.6 | -5.5 | 26.7 | 11.8 | nt
CCCCc1ccc(NC(=S)Nc2cccnc2)cc1 | -7.8 | -6.1 | 9.5 | -12.7 | -9.5 | 1.0 | nt | nt | nt | nt | nt | nt | nt | nt
O=C1C2C3c4ccccc4C(c4ccccc43)C2C(=O)N1c1nc(-c2ccccc2)cs1 (centres undefined) | -2.5 | 3.7 | 29.0 | -4.6 | 6.5 | 18.9 | nt | nt | nt | nt | nt | nt | nt | nt
Oc1c(Br)cc(Br)cc1CNc1cccc2cccnc12 | -64.0 | 88.3* | -69.8 | 85.1* | 90.8* | 92.1* | 3.6 | 21.2 | 21.8 | 3.7 | -2.7 | 59.1* | 10.1 | nt | Fluor interf inh=>100
COc1ccc(NC(=O)CSc2nc3c(c(-c4cccs4)c2C#N)CN(C)CC3)cc1OC | -16.6 | 22.6 | 51.5* | 68.2* | 39.9 | 66.9* | -0.7 | 2.3 | 4.8 | 3.5 | 0.5 | 8.6 | 4.0 | 1.5
COc1ccc2c(c1)Cc1sc(NC(C)=O)nc1-2 | -15.7 | 62.4* | 66.7* | 80.8* | 72.8* | 72.6* | -8.4 | 51.6* | 75.8* | 53.8* | 28.9 | 16.2 | -3.8 | 65.5*
O=[N+]([O-])c1ccc(C=Nc2ccc(Cl)c([N+](=O)[O-])c2)s1 | -13.8 | 21.1 | 75.8* | 50.2* | 35.0 | 18.5 | 4.8 | 40.2 | 21.6 | 4.0 | 2.6 | nt | nt | 79.9*
COc1cccc(NC(=S)/C(=C(\[O-])c2ccc(OC(F)F)cc2)[n+]2ccccc2)c1 | -2.6 | 9.4 | 61.4* | 52.5* | 0.1 | 25.0 | 8.7 | 40.6 | 1.2 | 18.9 | 4.7 | nt | nt | 70.0*
COc1cccc(CNc2cccc3cccnc23)c1O | -115.1 | 66.3* | 32.6 | 78.7* | 80.3* | 71.5* | -5.9 | 11.4 | 16.4 | 2.0 | 14.1 | 14.3 | -7.0 | nt
COc1ccc(C2CC(=O)Oc3c(C(CCN4CCCCC4)c4ccc(N(C)C)cc4)c(OC)cc(OC)c32)cc1 (centres undefined) | 26.5 | 0.5 | 24.7 | -26.0 | -10.1 | 22.5 | nt | nt | nt | nt | nt | nt | nt | nt
O=C(OCc1ccccc1)c1cccnc1Cl | 3.3 | 1.9 | 0.4 | -12.4 | -5.6 | -12.1 | nt | nt | nt | nt | nt | nt | nt | nt
Cc1cc(OC(C)C(=O)NC2CC(C)(C)NC(C)(C)C2)c2c(C)c(C)c(=O)oc2c1 (centres undefined) | nt | nt | i | nt | nt | nt | nt | nt | nt | nt | nt | nt | nt | nt
c1ccc(-c2n[nH]c(-c3ccccn3)n2)cc1 | -11.5 | 64.4* | 40.9* | 61.3* | 31.8 | 0.1 | 51.0* | 50.9* | 85.8* | 83.1* | 64.3* | nt | nt | 11.3
CCOC(=O)CNc1ccc2c(c1)OCO2 | -34.3 | -0.6 | 1.1 | 58.5* | 4.1 | 40.0* | 12.6 | 12.3 | 7.7 | 2.1 | -3.0 | 18.9 | 17.6 | nt
Nc1c(C(=O)NCc2ccccc2)c2nc3ccccc3nc2n1CCCN1CCOCC1 | 30.3 | 21.5 | -410.5 | 74.3* | 62.9* | 49.4* | -0.3 | 6.6 | -2.3 | -4.4 | -5.2 | 32.5 | 26.4 | nt
Cc1cc(C)cc(N=Cc2ccc([N+](=O)[O-])s2)c1 | -8.4 | 16.6 | 75.4* | 56.8* | 29.1 | 18.4 | 14.2 | 41.2 | 9.2 | -3.8 | -3.4 | nt | nt | 82.6*
Cc1ccc(O)c(CNc2cccc3cccnc23)c1 | -105.4 | 65.5* | -8.2 | -3.7 | 84.1* | 93.4* | -2.0 | 21.3 | 15.9 | 5.0 | 3.5 | 37.6 | 4.1 | nt
O=C(CSc1nnc(-c2cccc(Br)c2)o1)N1CCOCC1 | -0.8 | -0.7 | 1.6 | -9.1 | -5.0 | 4.7 | nt | nt | nt | nt | nt | nt | nt | nt
COc1ccc(S(=O)(=O)N2CCCC2)cc1C(C)C | -2.9 | -2.4 | 6.0 | -6.0 | 3.0 | -6.5 | nt | nt | nt | nt | nt | nt | nt | nt
O=C1N/C(=C\c2ccc(O)cc2)C(=O)c2ccccc21 | -48.0 | 85.0* | 25.0 | 96.0* | 93.8* | 97.0* | 93.2* | 97.0* | 97.0* | 84.4* | 39.6 | 73.6* | -0.3 | nt | Fluor interf inh=>100
CCOc1ccc(-n2nc3ccc(N)cc3n2)cc1 | -25.6 | 40.8 | -428.7 | 86.3* | 79.4* | 84.5* | 85.1* | 44.8 | 1.0 | 2.2 | 66.0* | 24.2 | 2.3 | nt
Cc1ccc(CCNC(=O)c2nc(CS(=O)(=O)c3ccc(Cl)cc3)no2)cc1 | 7.6 | 1.0 | 3.8 | -19.0 | -2.5 | 10.3 | nt | nt | nt | nt | nt | nt | nt | nt
Cc1[nH][nH]c(=O)c1C(c1c(C)[nH][nH]c1=O)c1cn(Cc2cccc3ccccc23)c2ccccc12 | -33.3 | 23.7 | 86.2* | 57.2* | 42.3 | 94.8* | 2.6 | 37.7 | 16.7 | -1.3 | -3.9 | 50.9* | 11.1 | 84.8* | Fluor interf inh=>100
